Only some compounds are listed: those with a hit (about 10% of all), similar ones and a draw of the others.
PMI act satM6P: activators of human phosphomannose isomerase at near-saturating mannose 6-phosphate | P34949 | activation factor at 20 µM | actives 0.34% (n = 190,000) | coupled PMI enzyme assay, resazurin fluorescence, 20 min; active compounds read high; 1 = untreated enzyme, 0 = substrate-free blank;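 active means activation factor of 2 or more at 20 µM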
Target sequence (P34949 whole entry, looked up): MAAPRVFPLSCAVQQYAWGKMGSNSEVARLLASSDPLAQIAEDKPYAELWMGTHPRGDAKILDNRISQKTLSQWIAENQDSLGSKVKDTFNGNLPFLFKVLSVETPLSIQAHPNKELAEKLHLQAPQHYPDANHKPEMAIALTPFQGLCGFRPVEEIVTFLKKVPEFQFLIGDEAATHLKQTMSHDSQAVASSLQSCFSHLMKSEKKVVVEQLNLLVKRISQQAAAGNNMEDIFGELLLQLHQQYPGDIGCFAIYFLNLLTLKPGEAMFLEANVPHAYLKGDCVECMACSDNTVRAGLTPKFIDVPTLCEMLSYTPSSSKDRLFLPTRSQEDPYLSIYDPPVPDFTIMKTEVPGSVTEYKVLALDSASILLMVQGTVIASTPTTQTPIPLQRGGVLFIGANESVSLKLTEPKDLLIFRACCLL
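Test system: human phosphomannose isomerase with PGI, G6PDH, diaphorase coupling enzymes; Amount: PMI at 15 ng/mL final; Reagent: Mannose-6-phosphate 1.0 mM (near-saturating) plus 0.22 mM NADP+; Timing: 20 min, room temperature; Technique: resorufin fluorescence at Ex 544/Em 590 nm; Dosing: 20 µM single dose.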
Diaph act CS: diaphorase activation or chemical reduction counter-screen; Diaphorase/resazurin coupled assay, resorufin fluorescence, 16 min; active compounds read high; 1 = vehicle wells, 0 = NADH-free wells; activation factor at 20 µM; actives 0.005% (n = 190,000);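 active means diaphorase activity raised at least twofold by the compound at 20 µM; inactive means activation factor below 2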
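Material: bacterial diaphorase enzyme (C. kluyveri); amount: enzyme 0.07 U/mL final; reagent: NADH substrate 0.114 mM plus resazurin dye 0.1 mM, final; doses: single compound dose of 20 µM, 1% DMSO final; timing: 16 min enzyme reaction, ambient temperature; measured by: fluorescence of resorufin, 544 nm excitation, 590 nm emission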
PMI act: activators of human phosphomannose isomerase. P34949. purified human PMI, coupled resazurin fluorescence, 20 min; active compounds read high; 1 = vehicle control, 0 substrate-free wells. activation factor at 20 µM. actives 0.005% (n = 190,000);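 active means activation factor of 2 or more at 20 µM, relative to plate controls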
WT yeast gro inh: growth inhibition of WT yeast, mitochondrial fusion screen; mitochondrial fusion phenotypic screen, WT strain; inhibition, % at 10 µM; actives 2.1% (n = 190,000); AID 1362; in the data active means inhibition above about 58%; tested in S. cerevisiae
Lmaj promast: inhibitors of Leishmania major promastigote growth; inhibition, % at 10 µM; Leishmania major promastigotes, resazurin fluorescence viability; actives 9% (n = 200,000); in the data active means inhibition above about 50%;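 further: promastigotes grown with compound for 44 hours at 28 °C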
Hits are given with their value; . = inactive; / = not tested or not shown.

SMILES	PMI act satM6P	Diaph act CS	PMI act	WT yeast gro inh	Lmaj promast
COc1ccc(-c2ccnc3nc(N4CCN(c5ccccc5)CC4)nn23)cc1	.	.	.	.	.
Cc1cc(N2CCN(C)CC2)nc2ccc(NC(=S)N3CCN(c4ccccn4)CC3)cc12	.	.	.	.	95
Cc1cc[n+](C2=C([O-])c3ccccc3C(=O)/C2=N\S(=O)(=O)c2cccs2)cc1C	.	.	.	.	.
COCCCNCC1C(Oc2ccc(Cl)cc2)C(=O)N1c1ccccc1C (stereo not given)	.	.	.	.	84
COc1cc([N+](=O)[O-])ccc1NC(=O)CN(C)C	.	.	.	.	.
C=CCNC(=O)COc1cc(C)cc(C)c1C	.	.	.	.	.
COCCN(CC(=O)NC1CCCCC1)C(=O)/C=C/C(=O)c1ccc(OC)cc1O	/	/	/	.	.
CCOc1cc(CNCCc2ccccc2)ccc1OCC(=O)NC(C)(C)C	.	.	.	.	99.8
Cc1oc(-c2cc(F)ccc2F)nc1CN(C)Cc1ccc2nccnc2c1	.	.	.	.	75.3
Cc1ccccc1OCCSCc1nc2ccccc2[nH]1	.	.	.	74.6	.
CC(=O)c1ccc(Nc2cc(C)nc3ccc(C)cc23)cc1	.	.	.	.	83.5
COC(=O)C1CCN(C(=O)c2cc(OC)c(OC)c(OC)c2)CC1	.	.	.	77.7	.
COC(=O)c1oc2ccc(Br)cc2c1NC(=O)CN1CCN(C)CC1	/	/	/	/	100.4
Nc1c(S(=O)(=O)c2cc(Cl)ccc2Cl)c2nc3ccccc3nc2n1CCN1CCOCC1	.	.	.	.	80
CNC(=S)NCc1ccc2[nH]c(C)cc2c1	.	.	.	.	.
Cc1nc2cc(F)ccc2n1C1CCN(C(=O)c2c(F)cccc2F)CC1	.	.	.	.	.
O=S(=O)(NCC(c1cccnc1)N1CCN(c2ccc(F)cc2)CC1)c1cccs1 (stereo not given)	.	.	.	.	87
O=c1cc(N2CCCCC2)c(-c2ccccc2)nn1Cc1ccc(Cl)cc1	.	.	.	.	.
COc1ccc(N2CCN(CCCNC(=O)c3cc4sccc4n3C)CC2)cc1	.	.	.	.	81.3
O=C1C2C3C=CC(C4CC34)C2C(=O)N1/N=C/c1ccc([N+](=O)[O-])o1 (stereo not given)	.	.	.	.	99
Cc1ncccc1C(=O)N1CCCC(CNC(=O)C2(c3ccc(Cl)cc3)CC2)C1 (stereo not given)	.	.	.	.	.
CCOc1nc(NCCc2ccc(OC)c(OC)c2)nc(NC(C)(C)CO)n1	.	.	.	.	53
CCCc1nn(C)c(C(N)=O)c1[N+](=O)[O-]	.	.	.	.	.
Oc1ccc2ccccc2c1/C=N/c1nc2c(s1)CCCC2	.	.	.	79.7	.
COc1ccc(CNC(=O)c2cc(SC)ccc2Cl)cc1OC	.	.	.	/	.
SMILES	PMI act satM6P	Diaph act CS	PMI act	WT yeast gro inh	Lmaj promast
Cc1ccc(N2C(=O)CC2(C#N)c2ccc(OCc3ccccc3)cc2)cc1 (stereo not given)	.	.	.	.	.
CCN(CC)S(=O)(=O)c1cc(NC(=O)C(C)OC(=O)c2[nH]c(C)c(C(C)=O)c2C)ccc1C (stereo not given)	.	.	.	.	94.7
COc1ccc(C2CC(c3ccc(Cl)cc3)Nc3nc(NC(=O)c4ccco4)nn32)cc1 (stereo not given)	.	.	.	.	.
Cc1nc(SCC(=O)NNC(=O)c2cccs2)[nH]c(=O)c1C	.	.	.	.	.
COc1ccc(C(=O)Nc2ccc3cn[nH]c3c2)c(OC)c1	.	.	.	.	.
S=C1NC(c2cccs2)=CC(c2ccc(Br)cc2)N1 (stereo not given)	.	.	.	72	.
Cc1cc(C)n(-c2ccc(Cl)c(C(=O)O)c2)n1	/	/	/	.	.
CCCCCCCCOC(=O)c1nc(Cl)c(Cl)c(N)c1Cl	.	.	.	69	.
S=C1NC2CCCCC2N1 (stereo not given)	.	.	.	.	.
COc1ccc(COCC(O)CN(Cc2ccco2)Cc2ccccc2O)cc1 (stereo not given)	.	.	.	.	.
O=C(N/C(=C\c1ccc([N+](=O)[O-])cc1)C(=O)N1CCCCC1)c1ccccc1Br	.	.	.	.	.
COc1ccc2cc(/C=C3\SC(=S)NC3=O)c(N3CCOCC3)nc2c1	.	.	.	72	.
CC1C2CC(C/C2=N/NC(=O)c2cccs2)C1(C)C (stereo not given)	.	.	.	.	95
COc1ccc(-c2nc(-c3ccccc3)c(-c3cccs3)[nH]2)cc1OC	.	.	.	.	66
O=C(CCc1ccccc1)NNC(=S)NC(=O)c1ccc(Cl)cc1	.	.	.	65	.
CC1(C)Cc2cccc(OCC(O)CN3CCN(c4ccccn4)CC3)c2O1 (stereo not given)	.	.	.	.	85
Cc1ccccc1C(=O)NNC(=O)C(=O)N1CCCCC1	.	.	.	.	.
CCOc1cc(C(C#N)N2CCCCC2)ccc1OC (stereo not given)	.	.	.	.	.
S=c1[nH]c(-c2ccccc2)cn1/N=C/c1ccc(Br)cc1	.	.	.	.	.
CCC(C)(C#CCN1CCCCC1)OC(C)=O (stereo not given)	/	/	/	.	.
Cc1ccc(C(=O)Nc2ccc3c(c2)CCC3)o1	.	.	.	.	.
O=C(/C=C/c1cn(CC(O)CN2CCCCC2)c2ccccc12)c1cccs1 (stereo not given)	.	.	.	.	99
COc1ccc(-c2nc3n(c(=O)c2C#N)CCCS3)cc1	.	.	.	75.5	.
COc1cc(/C=N/N=C/c2cc(OC)c(O)c(OC)c2)cc(OC)c1O	.	.	.	.	.
COc1ccc(C2=NO[C@@H]3C(=O)N(c4ccc(C)cc4C)C(=O)[C@H]23)cc1OC	.	.	.	.	.
SMILES	PMI act satM6P	Diaph act CS	PMI act	WT yeast gro inh	Lmaj promast
Cc1cc(C)c(S(=O)(=O)N2CCN(CCN3C(=O)c4cccc5cccc(c45)C3=O)CC2)cc1[N+](=O)[O-]	.	.	.	.	52.6
Cc1ccc(N2C(=O)C3CC(c4ccccc4)=C4C5C=CC(C6C(=O)N(c7ccc(C)cc7)C(=O)C56)C4C3C2=O)cc1 (stereo not given)	.	.	.	.	98
CC(C)CCOC(=O)C1C(c2ccccc2)C(C(=O)O)C1c1ccccc1 (stereo not given)	.	.	.	.	.
S=C(Nc1ccccc1Oc1ccccc1)NC1CCCC1	.	.	.	68	61
O=C(CNC(=S)N(Cc1ccccc1)Cc1ccccc1F)NCCc1ccc(Cl)cc1	.	.	.	75	98
O=c1oc2ccccc2c(NC(c2ccccc2)c2ccccc2)c1[N+](=O)[O-]	.	.	.	.	.
FC(F)(F)c1ccc(NC(=S)NCc2ccccc2)cc1	.	.	.	60	.
COc1ccc(-c2nc(-c3cccs3)c(-c3cccs3)[nH]2)cc1OC	.	.	.	.	100
O=C(N/N=C\c1c(O)ccc2ccccc12)c1ccc(S(=O)(=O)N2CCCCC2)cc1	.	.	.	.	99.9
O=C(CN(Cc1ccco1)C(=O)Cn1nnc(-c2cccs2)n1)NCC1CCCO1 (stereo not given)	.	.	.	.	.
COc1cccc(C(=O)Oc2c(CN3CCOCC3)cc(Cl)c3cccnc23)c1	.	.	.	.	100
N#CC1=C(S)N(c2ccccc2)C(c2cccs2)NC1=O (stereo not given)	.	.	.	.	.

Source: PubChem BioAssay (several laboratories)
